Here are results for 30 sequences from the array DNA melting data of Ke et al. (doi:10.1101/2024.01.08.574731).

A short description of data set [1]: folding enthalpy; higher = less favourable; fluorescence melt of hairpins on a sequencing array, two-state fit. The conditions noted are these: sodium 0.088 M. In short, it runs like this:
(§1)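 Folding enthalpy and melting temperature come from bootstrapped two-state fits to Cy3 fluorescence of library hairpins carrying annealed Cy3 and quencher oligos on a sequenced MiSeq flow cell. Imaging was done in 50 mM Na-HEPES pH 8.0, 25 mM NaCl, stepping by 2.5 °C up to 60 °C, and signals were normalised to pre-quench Cy3 and to control constructs. Results of four replicates were combined by inverse variance, and fitted temperatures were raised by 9.35 °C to match UV melts.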

The nature of data set [2]: melting temperature; fluorescence melt of hairpins on a sequencing array, two-state fit, raised by 9.35 °C to match UV melts. Conditions: sodium 0.088 M. In short, it runs like this:
as §1

Turning to CGCACCGGAAACGGCGCG (((.(((....))).))), in data set [1], the folding enthalpy was -52.1 kcal/mol. Moreover, the Tm in data set [2] came to 60.9 °C.
Regarding CGCACGGAAACGTCCGCG ((((((....)))..))), the folding enthalpy in data set [1] is -19.1 kcal/mol. Also, the Tm in data set [2] was 41.2 °C.
For CGCACGGAAACGTCGGCG ((((((....)))..))), the folding enthalpy in data set [1] is -24 kcal/mol. The Tm in data set [2] came out at 46.6 °C.
Taken in the same sequence, the figures for CGCACTCGGAAACGAGCG (((..(((....)))))) were -14.1 kcal/mol and 39.9 °C.
Regarding CGCAGCGGAAACGCCGCG (((.(((....))).))), the folding enthalpy in data set [1] is -34 kcal/mol. For the same sequence, the Tm in data set [2] worked out at 58 °C.
Taken in the same sequence, the figures for CGCAGGAAACTGCG (((((....))))) were -25.9 kcal/mol and 60.3 °C.
CGCAGTCGGAAACGAGCG (((..(((....)))))): the folding enthalpy in data set [1] was -10.9 kcal/mol. In addition, the Tm in data set [2] was 36 °C.
For CGCATACGGAAACGTGCG (((..(((....)))))), in that order: -30.2 kcal/mol and 48.9 °C.
For CGCCATCGGAAACGAGCG (((..(((....)))))), the folding enthalpy in data set [1] was -18.1 kcal/mol. The Tm in data set [2] stood at 37 °C.
Taken in the same sequence, the figures for CGCCCGGAAACGGAGCG ((((((....))).))) were -31.8 kcal/mol and 58.3 °C.
Take CGCCCGGAAACGGCCGCG ((((((....)))..))): the folding enthalpy in data set [1] is -19.6 kcal/mol. Further, in data set [2], the Tm is 43.8 °C.
In the case of CGCCCGGAAACGGGAGCG ((((((....)))..))), the folding enthalpy in data set [1] is -15.3 kcal/mol. The Tm in data set [2] stood at 55.3 °C.
Consider CGCCGCGGAAACGCAGCG (((.(((....))).))), for which the folding enthalpy in data set [1] was -37.5 kcal/mol. The Tm in data set [2] came to 59 °C.
For CGCCTACGGAAACGTGCG (((..(((....)))))), in that order: -23.2 kcal/mol and 39.4 °C.
For CGCCTCCGGAAACGGGCG (((..(((....)))))), the folding enthalpy in data set [1] was -25.6 kcal/mol. Moreover, the Tm in data set [2] is 48.1 °C.
Taken in the same sequence, the figures for CGCGACGGAAACGTAGCG (((.(((....))).))) were -38.6 kcal/mol and 58.6 °C.
As for CGCGACGGAAACGTGGCG (((.(((....))).))), in data set [1], the folding enthalpy was -49 kcal/mol. Also, the Tm in data set [2] turned out to be 56.9 °C.
Taken in the same sequence, the figures for CGCGACGGAAACGTTGCG (((.(((....))).))) were -54.2 kcal/mol and 61 °C.
Take CGCGCCGGAAACGGGCG (((.(((....)))))): the folding enthalpy in data set [1] is -26.4 kcal/mol. Moreover, the Tm in data set [2] came to 60.4 °C.
For CGCGCGGAAACGCTTGCG ((((((....)))..))), in that order: -21.5 kcal/mol and 49.4 °C.
In the case of “CGCGGAAAAACAACAACAACCGCG ((....................))”, the folding enthalpy in data set [1] is -29.6 kcal/mol. For the same sequence, in data set [2], the Tm was 37.3 °C.
For CGCGGAAAAATCCGCG ((((((....)))))), in that order: -38.1 kcal/mol and 58.9 °C.
Taken in the same sequence, the figures for CGCGGAAAACTCCGCG ((((((....)))))) were -38.9 kcal/mol and 62 °C.
Turning to CGCGGAAAGCTCCGCG ((((((....)))))), the folding enthalpy in data set [1] is -28.3 kcal/mol. For the same sequence, the Tm in data set [2] amounted to 68.7 °C.
Taken in the same sequence, the figures for CGCGGAACACTCCGCG ((((((....)))))) were -34.8 kcal/mol and 63.3 °C.
Taken in the same sequence, the figures for CGCGGAACTATCCGCG ((((((....)))))) were -31.2 kcal/mol and 68.7 °C.
On to CGCGGAAGAATCCGCG ((((((....)))))), for which the folding enthalpy in data set [1] is -32.1 kcal/mol. Besides, the Tm in data set [2] was found to be 69 °C.
Taken in the same sequence, the figures for CGCGGAAGATTCCGCG ((((((....)))))) were -38.7 kcal/mol and 68.9 °C.
Taken in the same sequence, the figures for CGCGGAAGCATCCGCG ((((((....)))))) were -27.5 kcal/mol and 60.3 °C.
As to CGCGGAAGGCTCCGCG ((((((....)))))), in data set [1], the folding enthalpy was -30.1 kcal/mol. The Tm in data set [2] was determined as 68.7 °C.
